The results in this text go back to ChEMBL document CHEMBL5674882, “Benzolactam-related compounds promote apoptosis of HIV-infected human cells via protein kinase C-induced HIV latency reversal” (J Biol Chem, 2019).

Test [1] has as its target Protein kinase C (PKC) (Homo sapiens) (UniProt O94806+P41743+P17252+P05129+Q05655+P05771+Q05513+Q02156+P24723+Q15139+Q04759). In words: Synergistic activation of PKC in human J-Lat 10.6 cells infected with latent HIV-1 assessed as reversal of HIV-1 latency by measuring increase of GFP-positive cells at 400 nM in presence of 500 nM JQ1 incubated for 24 hrs by flow cytometry. Type of test: cell-based. To be noted: filed as activator. The method, boiled down:
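J-Lat 10.6 cells at 5 × 10^5 cells/ml treated 24 h alone or with 500 nm JQ1. GFP-positive cells counted by flow cytometry. Fraction affected normalised to PMA response after subtracting the no-drug value. Synergy by Bliss independence (Δfaxy). Mean ± S.D. of three independent experiments.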
(A flow cytometer gives signals particle by particle.)

The next test deals with ACH-2 cell line. In words: Induction of apoptosis in human ACH-2 cells assessed as cleaved-PARP level at 1 uM incubated for 24 hrs by flow cytometry (reference value: 1.64%). In kind it is functional. The method, boiled down: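 Cells fixed, permeabilized, stained on ice with anti-cleaved PARP (Asp-214) mAb; % cleaved-PARP cells by flow cytometry. Means ± S.D. of three independent experiments.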

For `CCCCCCCCCCc1ccc2c(c1)N(C)[C@@H](C(C)C)C(=O)N[C@H](CO)C2`, the Activity in test [1] is 73.1%; with ACH-2 cell line, 21.5%.
